The text below walks through data of article PMC6677133 (European journal of medicinal chemistry, 2019).

Residues, ends and D or L forms follow the SMILES beside them.

The target of one test is CXCR4 (Homo sapiens, UniProt P61073). Put plainly: CXCR4 internalization assay, CHO-CXCR4-FLAG cells. It counts as cell-based. Particulars: 1h of treatment at 100 nM. In short, it runs like this:
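CHO cells expressing N-terminally FLAG-tagged CXCR4 washed at 4°C in RPMI 1640 with 0.5% BSA. Seeded 3×10^5/well and exposed at 37°C to graded test compound, with SDF-1α as positive control. Surface receptor stained with anti-FLAG then FITC anti-mouse antibody, each 30 min at 4°C, and read at 485/528 nm. At least three independent experiments, mean ± SEM.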

The subject of test [1] is NL4–3 strain of HIV-1 (X4 strain). Put plainly: Anti-HIV-1 entry assay, one-day culture, intracellular p24 antigen in PBMCs. It counts as cell-based. Particulars: unlinked control fragments alone; assay format not stated.

Sequence of CXCR4 (P61073 whole entry): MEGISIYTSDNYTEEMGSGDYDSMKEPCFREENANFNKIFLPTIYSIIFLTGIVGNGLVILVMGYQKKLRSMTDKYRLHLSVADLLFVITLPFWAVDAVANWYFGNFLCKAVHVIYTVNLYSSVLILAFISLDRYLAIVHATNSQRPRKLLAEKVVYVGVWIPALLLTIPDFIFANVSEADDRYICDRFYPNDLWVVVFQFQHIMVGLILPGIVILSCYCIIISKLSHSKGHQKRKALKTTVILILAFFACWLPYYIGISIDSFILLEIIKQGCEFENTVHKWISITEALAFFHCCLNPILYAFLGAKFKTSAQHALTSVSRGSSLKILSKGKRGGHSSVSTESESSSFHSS

As for SDF-1α, the CXCR4 internalization at CXCR4 was determined as 43.87%. On to `C[C@@H](O)[C@H](NC(=O)[C@H](CCCNC(=N)N)NC(=O)[C@@H]1CCCN1C(=O)[C@H](CC(N)=O)NC(=O)[C@H](CC(N)=O)NC(=O)[C@H](CC(N)=O)NC(=O)[C@@H](NC(=O)[C@H](CCCCN)NC(=O)[C@H](CCCNC(=N)N)NC(=O)[C@H](CCCCN)NC(=O)CCCCCN)[C@@H](C)O)C(=O)N[C@@H](CS)C(N)=O` [AR6r] (HELM PEPTIDE1{[NCCCCCC(=O)[*:2]].K.R.K.T.N.N.N.P.R.T.C.[am]}$$$$V2.0), for which the antiviral activity result in test [1] is “did not show any antiviral activity”.
